Bioassay records from PubChem BioAssay.
Rows were chosen to be rich in hits. Some 1.3% of all compounds tested hit in one or more screens of this group.
NS3 helicase inh = inhibitors of HCV NS3 helicase, primary screen, biochemical, Cy5 molecular beacon fluorescence; NS3 helicase DNA unwinding; inhibition, % at 10.9 µM; actives 0.56% (n = 290,000); AID 1800, 2009;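 active means inhibition above the mean of all tested compounds plus 3 SD, set per campaign, cut at about 35% in these data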
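Assay system – hepatitis C virus NS3 helicase domain fragment enzyme · Buffer or medium – MOPS pH 6.5, MgCl2, DTT, Tween20, BSA · Reagent – Cy5/quencher beacon DNA duplex and ATP to start · Compound – single 10.9 µM dose · Timing – 1 h at 25 °C · Technique – Cy5 beacon fluorescence read at start and 1 h · Measure – % inhibition of unwinding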
TbMetRS inhib = T. brucei MetRS inhibitors, primary screen, biochemical, luminescence; methionyl-tRNA synthetase (Trypanosoma brucei brucei); purified T. brucei MetRS, ATP depletion, Kinase-Glo luminescence; inhibition, % at 11.9 µM; actives 0.4% (n = 360,000);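 active means inhibition above a per-plate cutoff of the control wells' mean inhibition plus 3 SD, cut at about 5.5% in these data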
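Dosing: 11.9 µM compound single dose, 0.9% DMSO; Assay system: purified T. brucei MetRS enzyme; Measured by: Kinase-Glo luciferase luminescence reporting remaining unconsumed ATP; Schedule: 15 min plus 2 h at 25 °C.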
Lipid droplet = inhibitors of hepatocyte lipid droplet formation, primary screen, imaging, high-throughput imaging, BODIPY stain; AML12 mouse hepatocytes, oleate lipid droplets; inhibition, % at 6.5 µM; actives 0.4% (n = 240,000);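 active means lipid droplet intensity inhibited by at least 50%, with more than 500 cells counted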
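Assay system: AML12 mouse liver cells | Compound dosing: One dose, 6.5 µM compound | Read-out basis: Droplet intensity reduction, % inhibition | Measured by: Fluorescence imaging, 20x objective, two fields per well | Schedule: Overnight treatment with compound plus oleate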
core dimer inh = inhibitors of HCV core protein dimerization, primary screen, biochemical, TR-FRET, high-throughput | TR-FRET GST/Flag-core106 dimerization, 1536-well | inhibition, % at 5 µM | actives 0.33% (n = 300,000);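 active means inhibition above the mean of all tested compounds plus 3 SD, set per screening campaign, cut at about 45% in these data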
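Test system: GST/Flag-tagged HCV core106 proteins; Medium: KF-containing HEPES buffer, pH 7.45, DTT, CHAPS, BSA; Times: compound-protein-antibody incubation 4 h at 22.5 °C; Detection: TR-FRET 671 and 617 nm emission; Benchmarks: wells lacking GST-core106 and wells with excess unlabelled core106.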
NS3 helicase cf = HCV NS3 helicase inhibitors, retest, confirmation, biochemical, Cy5 molecular beacon fluorescence, triplicate; inhibition, % at 10.9 µM; NS3 helicase DNA unwinding; AID 1943, 2009; actives 31% (n = 1,600); shares compounds with NS3 helicase inh;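 active means inhibition above the mean of all tested compounds plus 3 SD, cutoff set per campaign, cut at about 36% in these data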
FID counter trip = compounds displacing fluorescent DNA intercalator, artefact control for HCV NS3 helicase inhibitor project, biochemical, FID fluorescence, triplicate; shares compounds with NS3 helicase inh; DNA fluorescent intercalator displacement; inhibition, % at 7.9 µM; actives 4% (n = 1,600); AID 1945, 2009; in the data active means inhibition above about 37%;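 further: higher means more displacement of ethidium bromide from the DNA hairpin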
A number is an active result; – = inactive; · = not tested or not shown.

SMILES	NS3 helicase inh	TbMetRS inhib	Lipid droplet	core dimer inh	NS3 helicase cf	FID counter trip
Cc1noc(C)c1S(=O)(=O)N(CC(=O)NCCc1ccccc1)c1ccc(C(C)C)cc1	37	–	–	–	–	–
COCCNC(=O)C1(C)CCN(C(=O)c2nc(C)oc2C)C1 (stereo not drawn)	·	–	·	·	·	·
CCCn1c(N)c(C(=O)CSc2nc(C3CC3)n(-c3ccccc3)n2)c(=O)[nH]c1=O	·	–	·	·	·	·
O=C(NC(=O)c1ccccc1)Nc1ccc(Cl)cn1	–	–	–	–	·	·
CN(CC(=O)Nc1ccc(F)c(F)c1F)C(=O)C1(c2ccccc2)CC1	·	–	·	·	·	·
CC1(C)Oc2cc(N)c([N+](=O)[O-])cc2O1	53.6	–	·	–	–	–
COc1ccnc(Oc2ccc(Cl)cc2)c1C#N	–	–	–	–	·	·
CCOc1ncccc1C(=O)OCc1cc(=O)oc2c(C)c(C)ccc12	–	–	·	·	·	·
N#C/C(=C/c1ccc(Br)o1)C(N)=S	37	·	–	–	–	–
Cc1noc(C)c1C(=O)N1CCC1(C)C(=O)NS(=O)(=O)c1cccc(OC(F)F)c1 (stereo not drawn)	·	–	·	·	·	·
CCOc1ccc(N(CC(=O)NCc2ccccc2Cl)S(=O)(=O)c2c(C)noc2C)cc1	40	–	–	–	–	–
O=C(NCC1CCCO1)c1cc(S(=O)(=O)N2CCCC2)c(Cl)cc1Cl (stereo not drawn)	83.0	–	–	–	–	–
CCOC(=O)c1cc(OC)c2cccc(CN3CCC(C)(C(=O)NCCOC)C3)c2c1 (stereo not drawn)	·	–	·	·	·	·
COc1ccc(CCNC(=O)C2CC(=O)N(C3CCCCC3)C2)cc1OC (stereo not drawn)	95.5	–	–	–	–	–
CCOC(=O)c1sc2nc3c(SCC(=O)O)cc(C(=O)c4cc(F)ccc4O)cn3c(=O)c2c1C	36	–	–	–	52	65
CCC(c1ccccc1)c1noc(CCN(CC)CC)n1 (stereo not drawn)	·	–	·	·	·	·
CCOC(=O)C1=CCN(S(=O)(=O)c2ccccc2[N+](=O)[O-])C1c1ccc(C)cc1 (stereo not drawn)	·	–	·	·	·	·
CCC(C)NC(=O)NC(=O)CSc1nnc(-c2ccccc2F)n1C1CC1 (stereo not drawn)	–	–	–	–	·	·
O=C(COc1ccc(S(=O)(=O)N2CCOCC2)cc1Cl)N1CCCC1	–	–	–	–	·	·
CC(C)c1ccc(C2CC(=O)N3CN(C)CSC3=C2C#N)cc1 (stereo not drawn)	45	–	·	–	–	–
O=C(O)c1cc(N/N=C/c2ccc(N3CCOCC3)s2)ccc1Cl	46.7	–	–	–	79.7	–
CC(=O)c1cccc(NC(=O)Nc2cccs2)c1	–	–	–	–	·	·
O=C(O)CSc1cc(NS(=O)(=O)c2ccc(Cl)cc2)c2ccccc2c1O	43	–	–	–	50	45
NNC(=O)c1oc2nc(-c3ccco3)cc(-c3ccco3)c2c1N	51	–	–	–	–	–
OC[C@@H]1CN(Cc2ccncc2)C[C@H](n2cnc3c(N4CCOCC4)ncnc32)O1	·	–	·	·	·	·
SMILES	NS3 helicase inh	TbMetRS inhib	Lipid droplet	core dimer inh	NS3 helicase cf	FID counter trip
Cc1noc(C)c1NC(=O)N(C)C[C@H]1OCc2cnnn2CCCC(=O)N([C@H](C)CO)C[C@@H]1C	·	–	·	·	·	·
Cc1cccc(C(=O)OCc2cc(=O)oc3c(C)c(C)ccc23)c1O	36.9	–	–	–	–	–
O=C(COc1ccccc1)Nc1nc2ccccc2[nH]1	–	–	–	–	·	·
OC(c1ccccc1)c1nc(-c2cncnc2)cs1 (stereo not drawn)	·	–	·	·	·	·
Cc1ccc(NC(=O)CSc2nnc(-c3ccco3)c(-c3ccco3)n2)cc1	42	–	·	51	87	–
Cc1cc(-c2n[nH]c(=S)n2/N=C/C=C/c2ccco2)n[nH]1	–	–	–	–	·	·
COc1cccc(-c2cc(C(=O)Nc3ccccc3)c3ccccc3n2)c1	·	–	·	–	·	·
COc1ccccc1OCCOc1ccc(/C=C2\C(=N)N3N=C(S(C)(=O)=O)SC3=NC2=O)cc1	–	–	–	–	·	·
O=C(NCCc1nc2ccccc2[nH]1)c1ccco1	–	–	·	–	·	·
CCOC(=O)c1c(NC(=O)C2C3C=CC(C3)C2C(=O)O)sc2c1CCCC2 (stereo not drawn)	–	–	–	–	·	·
CSCCC(NC(=O)c1cccc(C)c1)C(=O)Nc1sccc1C(N)=O (stereo not drawn)	41	–	–	–	–	–
CCSc1ccc(C(=O)NCC(=O)O)cc1	–	–	–	–	·	·
COc1ccc(NC(=S)NNc2ccc(S(=O)(=O)Nc3ccccc3C(=O)O)cc2[N+](=O)[O-])cc1	40	–	–	–	83	–
CC(C)CNC(=O)C1(C)CCCN1C(=O)Cc1cccc2ccccc12 (stereo not drawn)	·	–	·	·	·	·
Cc1cc(NC(=O)CC(C)C)c(=O)n(Cc2cccc(F)c2)c1	38.9	–	–	–	–	–
CCOC(=O)c1c(NC(=O)C2C3C=CC(C3)C2C(=O)O)sc2c1CCC(C)C2 (stereo not drawn)	37	–	–	–	75	–
CCCCn1c(N)c(NCCC(C)C)c(=O)[nH]c1=O	44.7	–	–	–	–	–
Cc1cc(C)n2nc(C(=O)OCC(=O)NC3CCS(=O)(=O)C3)nc2n1 (stereo not drawn)	·	–	·	·	·	·
N#CC1=C(S)N(c2ccccc2)C(c2ccc(-c3ccccc3Cl)o2)NC1=O (stereo not drawn)	42.2	–	–	–	51.1	–
CCOC(=O)[C@]12CCCC=C1N(Cc1ccccc1)C(=O)[C@H](CC(=O)NCc1ccccc1)C2	·	–	·	·	·	·
C/C(CCc1oc2ccccc2c1-c1ccc(C)o1)=N/O	–	–	–	–	·	·
COc1ccc(C=NNc2ccc(S(=O)(=O)Nc3ccccc3C(=O)O)cc2[N+](=O)[O-])c(OC)c1	·	–	·	·	·	·
COc1ccc(OC)c(/C=c2\sc3nc(-c4cccs4)nn3c2=O)c1	–	–	–	–	·	·
CCc1ccc(/C=C2\Oc3cc(OC(=O)N4CCOCC4)ccc3C2=O)cc1	47	–	–	–	–	–
CN(C)c1ccc(CC(=O)N2CCCC(c3cc(C(=O)Nc4ccc(C(C)(C)C)cc4)no3)C2)cc1 (stereo not drawn)	·	–	·	·	·	·
COc1cc(/C=C/[N+](=O)[O-])ccc1OCc1cccc(C(=O)O)c1	36.0	·	–	·	68.7	–
Cc1ccc(CNC(=O)/C=C/[C@H]2O[C@@H](n3cc(C)c(=O)[nH]c3=O)C[C@@H]2O)o1	·	–	·	·	·	·
CCOC(=O)C1(C(=O)OCC)CCN(S(=O)(=O)c2ccccc2)CC1	·	–	·	·	·	·
CCCCNC(=O)C1(C)CCC(=O)N1c1cc(C(C)(C)C)nn1C (stereo not drawn)	·	–	·	·	·	·
